Tb hexokinase – Trypanosoma brucei hexokinase 1 inhibitors, primary screen, biochemical, G6PDH-coupled NADH absorbance, MLSCN library. hexokinase 1 [Trypanosoma brucei]. recombinant TbHK1, G6PDH-coupled NADH A340. inhibition, % at 10 µM. 220,000 tested, 0.11% active;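 active = inhibition of 50% or more in the single-dose primary screen; inactive = inhibition below 50%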
Runt-CBFb FRET – inhibitors of RUNX1 Runt–CBFb binding, primary screen, biochemical, FRET, Cerulean-Runt, Venus-CBFb, uHTS; Runt-related transcription factor 1 (Homo sapiens) + Core-binding factor subunit beta …; Cerulean-Runt/Venus-CBFb FRET ratio 530/480, 1 h; inhibition, % at 20 µM; 220,000 tested, 0.46% active; AID 1496, 2009;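 active = inhibition over about 50% at 20 µM in the single-dose screen, limit read from the data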;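 note: 0% = DMSO wells and 100% = excess unlabeled CBFb competitor control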
Target sequence (Q01196 whole entry, looked up): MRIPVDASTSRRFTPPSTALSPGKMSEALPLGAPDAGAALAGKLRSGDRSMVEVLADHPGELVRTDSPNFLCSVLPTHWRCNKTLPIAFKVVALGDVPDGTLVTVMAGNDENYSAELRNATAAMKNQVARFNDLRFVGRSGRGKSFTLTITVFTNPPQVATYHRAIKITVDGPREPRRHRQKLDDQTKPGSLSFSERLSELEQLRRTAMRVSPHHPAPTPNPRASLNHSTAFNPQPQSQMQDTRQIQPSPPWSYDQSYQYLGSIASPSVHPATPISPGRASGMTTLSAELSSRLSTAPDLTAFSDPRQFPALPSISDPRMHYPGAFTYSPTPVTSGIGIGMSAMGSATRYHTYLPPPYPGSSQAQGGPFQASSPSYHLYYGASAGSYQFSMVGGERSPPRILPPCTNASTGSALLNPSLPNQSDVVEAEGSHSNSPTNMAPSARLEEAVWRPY
Target sequence (Q13951 whole entry, looked up): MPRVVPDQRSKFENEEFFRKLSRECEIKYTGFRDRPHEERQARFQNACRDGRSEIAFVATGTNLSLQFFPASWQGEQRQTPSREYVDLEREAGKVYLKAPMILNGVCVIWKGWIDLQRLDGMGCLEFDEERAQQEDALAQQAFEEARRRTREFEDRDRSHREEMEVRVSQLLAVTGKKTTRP
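Buffer or medium: Tris pH 7.5 buffer with BSA. Assay system: Cerulean-labeled Runt domain protein. Amount: each fluorescent fusion protein 100 nM. Read-out basis: loss of energy transfer signal. Incubation: 1 h compound exposure, room temperature. Probe or stimulus: Venus-CBFb binding partner, 100 nM. Detection: FRET, excitation 422 nm, emission at 530 and 480 nm.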
p97 inhibitor – inhibitors of human p97 ATPase, primary screen, biochemical; Transitional endoplasmic reticulum ATPase (Homo sapiens), P55072; recombinant p97 ATPase, Kinase-Glo ATP luminescence, 3 h; inhibition, % at 8 µM; 220,000 tested, 0.42% active; in the data active = inhibition above about 15%;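 note: 0% = DMSO vehicle and 100% = wells lacking enzyme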
RanGTP-Impb inh – inhibitors of RanGTP-importin-beta interaction, primary screen, biochemical, FRET, CFP-Ran, YFP-importin-beta, homogeneous; Ran GTPase (GTP-bound) - importin-beta complex; cell-free CFP-Ran/YFP-importin-beta FRET ratio; inhibition, % (no concentration beside the values); 300,000 tested, 1.1% active;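 active = more than half of the replicate wells show a fall in the fluorescence ratio signal beyond about 16%, limit read from the data, passing the limit was not always enough; inconclusive = exactly half of the replicate wells pass the set limit; inactive = fewer than half of replicates pass the limit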;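 note: 0% = DMSO wells and 100% = Ran loaded with GDP instead of GTP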
Runt-SMMHC FRET – inhibitors of RUNX1 Runt–CBFb-SMMHC binding, primary screen, biochemical, FRET, Cerulean-Runt, Venus-CBFb-SMMHC, uHTS. Cerulean-Runt/Venus-CBFb-SMMHC FRET ratio 530/480, 1 h. inhibition, % at 20 µM. Runt-related transcription factor 1 (Homo sapiens) + Core-binding factor subunit beta …. 220,000 tested, 0.74% active;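 active = mean inhibition across duplicate retests at 20 µM reaching about 50%, limit read from the data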;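 note: 0% = DMSO wells and 100% = wells with excess untagged CBFb-SMMHC; inhibitors lower the FRET ratio by blocking Runt binding to CBFb-SMMHC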
Hck-Nef inh – inhibitors of Nef-activated human Hck kinase, primary screen, biochemical, Z-Lyte FRET, 384-well, Hck-YEEI. Recombinant Hck-YEEI plus Nef, Z-Lyte FRET kinase assay. inhibition, % at 20 µM. 220,000 tested, 0.68% active;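 active = Hck-Nef kinase inhibition above about 50%, limit read from the data; inactive = inhibition below that limit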;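 note: 0% = DMSO with Hck plus Nef and 100% = Hck alone without Nef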
* hit, by the source's call; ? = inconclusive; nt = no result shown. Most compounds without a hit are left out; they make up all but 2.1% or so of the library.

SMILES	Tb hexokinase	Runt-CBFb FRET	p97 inhibitor	RanGTP-Impb inh	Runt-SMMHC FRET	Hck-Nef inh
N=c1c(C(=O)NCC2CCCO2)cc2c(=O)n3ccccc3nc2n1Cc1ccc(F)cc1 (configuration not stated)	nt	nt	nt	179*	nt	nt
CC1(C)CC(=O)C=C(Nc2ccc(OCC(F)(F)C(F)F)cc2)C1	-25	-2	-6	30*	0	1
COc1ccc(CCC(=O)Nc2sccc2C#N)cc1	-2	1	5	1	-4	59*
CCOC(=O)C1=C(C)NC2=C(C(=O)C(C(=O)OCC)C(c3ccco3)C2)C1c1ccccn1 (configuration not stated)	-14	21	-8	32*	38	17
N#Cc1ccc(Oc2cnccn2)cc1	nt	nt	nt	27*	nt	nt
O=C(c1ccccc1)[C@@H]1[C@@H](C(=O)c2ccc(F)cc2)[C@@]2(C(=O)Nc3ccccc32)[C@H]2c3ccccc3C=CN12	0	0	0	21*	-1	1
CCCCCCc1cc2cc(C(=O)Nc3ccccc3OC)c(=O)oc2cc1O	3	133*	3	93*	63*	15
CCC1CCCCN1C(=O)CCc1nnc(Cc2cc(OC)ccc2OC)o1 (configuration not stated)	-13	2	0	4	-4	1
O=C(NC1CCCCCC1)c1ccc2nc3cc(Cl)ccc3c(=O)n2c1	-6	7	4	12	0	26
C=C[C@H]1[C@H](OC2OC(CO)C(O)C(O)C2O)OC=C(C(=O)OC)[C@H]1C[C@H]1CC(=O)C[C@H](CC(=O)CCc2ccc(O)cc2)O1 (some centres not stated)	nt	nt	nt	-4	nt	nt
CCc1ccc2c(CN3CCc4cc(OC)c(OC)cc4C3)cc(=O)oc2c1	-7	-16	4	10	-41	6
O=C(C[n+]1ccccc1)N/N=C/c1cc(Br)cc(Br)c1O	nt	nt	nt	-3	nt	nt
Cc1ccc(NC(=O)Cn2sc3nc(C)cc(C)c3c2=O)c(Cl)c1	17	-4	3	-3	51*	-145
O=C(CCCCCn1c(=S)[nH]c2ccc(Br)cc2c1=O)NCC1CCCO1 (configuration not stated)	-1	0	1	0	1	10
CCN(CC)CCCN1C(=O)C(O)=C(C(=O)c2cc3ccccc3o2)C1c1ccccn1 (configuration not stated)	-19	-1	-1	nt	0	0
O=C(CCc1ccccc1)N1CCN(Cc2ccc(F)cc2Cl)CC1	nt	nt	nt	13	nt	nt
COc1ccc(OC)c(N(CC(=O)N2CCOCC2)S(C)(=O)=O)c1	nt	nt	nt	0	nt	nt
CCCCCn1c(=NC(=O)c2cccnc2)c(C#N)cc2c(=O)n3cccc(C)c3nc21	nt	nt	nt	144*	nt	nt
CS(=O)(=O)N1CCC(C(=O)NCc2ccc3c(c2)OCO3)CC1	2	-2	4	8	-6	-5
c1ccc(-c2nc(-n3nc4ccccc4n3)nc3ccccc23)cc1	-9	-4	-5	3	0	9
O=C(c1ccc(COc2ccc(F)cc2)o1)n1cccn1	5	-2	9	-5	-5	0
CC(C(=O)O)N1C(=O)/C(=C/C=C/c2ccco2)SC1=S (configuration not stated)	30	nt	11	-12	4	69*
O=C(NNc1c2ccccc2nc2ccccc12)c1ccccc1Cl	nt	nt	nt	27*	nt	nt
O=C(/C(=C(\O)c1ccccc1)c1nc2ccccc2[nH]1)c1ccccc1	-3	1	5	?	2	25
CN1/C(=C\C=C(/C#N)C(=O)Nc2ccccc2F)C(C)(C)c2ccccc21	27	-1	4	122*	58*	2
CCCOc1ccc([C@@H]2C3CN(C(=O)OCC)CC=C3C(C#N)=C(N)C2(C#N)C#N)cc1OC (some centres not stated)	-10	0	-1	5	8	2
